Source: PubChem BioAssay AID2372 (NMMLSC, 2010)

Target: Cell division control protein 42 homolog (Homo sapiens) (UniProt P60953)
Test: Cdc42 GTP Bmax and Kd shifts – biochemical, nucleotide-depleted protein, Mg buffer, varying GTP, mechanism study for Ras-family GTPase inhibitor project, late-stage follow-up (AID 2372)
Conditions: GST-Cdc42 beads, BODIPY-GTP binding, flow cytometry
Outline: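 incubation = EDTA depletion 20 min at 30 °C, compound pre-incubation 2 min | material = GST-Cdc42 bound to glutathione beads, depleted of nucleotide | quantity = 4 µM GST-Cdc42 for bead loading | medium = buffer with 1 mM MgCl2, after 10 mM EDTA stripping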

Chain of Cell division control protein 42 homolog (Homo sapiens) (P60953 whole entry, looked up): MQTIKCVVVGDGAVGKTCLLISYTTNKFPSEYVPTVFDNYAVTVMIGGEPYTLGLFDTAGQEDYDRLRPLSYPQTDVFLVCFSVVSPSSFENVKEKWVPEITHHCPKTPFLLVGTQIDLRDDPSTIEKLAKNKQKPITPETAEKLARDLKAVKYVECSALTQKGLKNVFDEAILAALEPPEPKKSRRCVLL

## COc1ccc(C2CC(c3ccccc3)=NN2c2ccc(S(N)(=O)=O)cc2)cc1 (configuration not stated)
At 10 µM, stronger effect = lower value
  Bmax with compound: 1540
Measured here: GTP affinity with 10 uM compound
  Kd of GTP with compound: 7.16 nM
